Most compounds without a hit are left out; they make up all but 2.4% or so of the library.
HNF4A DNA FP – change in binding of human HNF4 alpha to DNA; HNF4a-FITC DNA binding, fluorescence polarization, 1 h; activity change, % at 10 µM; actives 0.3% (n = 360,000); AID 1224865; in the data active = activity change above about 30%, passing the limit was not always enough
Target sequence (P41235 whole entry, looked up): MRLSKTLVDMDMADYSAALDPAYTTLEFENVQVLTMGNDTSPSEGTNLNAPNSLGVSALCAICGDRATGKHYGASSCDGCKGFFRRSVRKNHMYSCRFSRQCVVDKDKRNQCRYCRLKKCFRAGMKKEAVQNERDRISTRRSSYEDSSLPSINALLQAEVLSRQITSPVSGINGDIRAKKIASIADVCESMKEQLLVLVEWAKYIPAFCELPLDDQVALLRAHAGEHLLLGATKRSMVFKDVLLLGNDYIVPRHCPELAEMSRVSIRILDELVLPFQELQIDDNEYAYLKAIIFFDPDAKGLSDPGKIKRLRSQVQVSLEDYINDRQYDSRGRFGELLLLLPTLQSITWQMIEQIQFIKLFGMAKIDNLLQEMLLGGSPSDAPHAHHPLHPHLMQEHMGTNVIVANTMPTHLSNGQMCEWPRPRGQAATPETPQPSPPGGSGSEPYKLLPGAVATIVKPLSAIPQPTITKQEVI
Neddyl block – inhibitors of human cullin neddylation | P61081+Q13564 | TR-FRET cullin neddylation, biochemical | inhibition, % at 25 µM | actives 0.58% (n = 360,000) | AID 651699; in the data active = inhibition above about 36%
TbMetRS inhib – Trypanosoma brucei MetRS inhibition. purified T. brucei MetRS, ATP depletion, Kinase-Glo luminescence. inhibition, % at 11.9 µM. actives 0.4% (n = 360,000);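 active = inhibition above a per-plate cutoff of the control wells' mean inhibition plus 3 SD, cut at about 5.5% in these data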
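Measured by: Kinase-Glo luciferase luminescence reporting remaining unconsumed ATP. Material: purified T. brucei MetRS enzyme. Doses: 11.9 µM compound single dose, 0.9% DMSO. Medium: HEPES buffer containing pyrophosphatase, BSA, spermine, DTT. Times: 15 min preincubation, 2 h reaction, all 25 °C. Reagent: methionine, ATP and bulk E. coli tRNA.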
PREPL inhibitor – inhibits the human prolyl oligopeptidase-like enzyme; recombinant PREPL, fluorescence polarization activity-based probe; Q4J6C6; AID 2751; inhibition, % at 5.96 µM; actives 0.68% (n = 320,000); in the data active = inhibition above about 43%
CSN deneddyl inh – blocks human CSN-mediated cullin deneddylation; AID 651999; Q92905; Purified CSN, SCF-Nedd8-OG deneddylation, fluorescence polarization; inhibition, % at 12.5 µM; actives 0.38% (n = 360,000);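 active = pattern-corrected inhibition above about 35%, with an unprinted fluorescence ratio check between 0.5 and 1.5, limit read from the data, passing the limit was not always enough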
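Detection – fluorescence polarization · System – HEK293T-derived human Csn5 enzyme · Controls – substrate-only high control, full reaction low control · Timing – 90 min, room temperature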
Rpn11 inh – inhibitors of human proteasome Rpn11. O00487. human 26S proteasome, Ub4-pepOG fluorescence polarization; 20S core pre-blocked with epoxomicin. inhibition, % at 20 µM. actives 0.59% (n = 360,000). AID 588493;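 active = inhibition at 20 µM, scaled to each plate's controls, above about 33%, limit read from the data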
Hits are given with their value; – = inactive; · = not tested or not shown.

SMILES	HNF4A DNA FP	Neddyl block	TbMetRS inhib	PREPL inhibitor	CSN deneddyl inh	Rpn11 inh
O=C(CN1c2cccc3cccc(c23)S1(=O)=O)N1CCOCC1	–	46.6	–	–	–	–
Cc1ccc(-c2cc(-c3n[nH]c(=S)o3)c3ccccc3n2)cc1	–	49.2	–	–	–	–
O=C(CNc1ccc2c(c1)OCO2)N/N=C\c1ccccc1Cl	–	–	–	50	–	–
CCCCCCC(=O)Nc1c2c(nc3ccccc13)N(C)CC2	–	·	–	–	–	–
CCc1cc(C(c2cccc(OC)c2)N2CCOCC2)c(NC(=O)c2ccccc2)s1 (centres undefined)	–	·	–	–	–	–
Cc1ccc(NC(=O)Cn2nnc(C(=O)NCCc3ccccc3)c2N)c(C)c1	–	–	–	–	55	–
COc1ccc(OC)c(NC(=O)CCC(=O)N(Cc2ccc(OC)c(OC)c2)c2nccs2)c1	–	–	–	–	43	–
C#CCN(C[C@@H]1[C@@H](OC(=O)NCC2CCCCC2)[C@@H](OC(=O)NCC2CCCCC2)Cn2c(=O)n(CCCCCC)c(=O)n21)S(=O)(=O)c1ccc(C)cc1	–	–	–	·	–	–
COc1ccccc1/C=N/NC(=O)c1ccccc1NS(=O)(=O)c1ccc(C)cc1	–	51.5	–	–	–	–
Cc1ccc(/C=C2\SC(=S)N(/N=C/c3cc([N+](=O)[O-])ccc3O)C2=O)o1	–	–	–	–	56	46
CCCCn1c(NC(=O)c2ccco2)c(S(=O)(=O)c2ccc(C)cc2)c2nc3ccccc3nc21	68	·	–	·	54	·
Cc1cc2c(cc1C)NC(CC(=O)NCc1ccccc1)C(=O)N2 (centres undefined)	–	–	–	–	–	53
COc1cccc(/C=C/C(=O)OCC(=O)N2c3ccccc3CC2C)c1OC (centres undefined)	–	46	–	·	–	–
CCCCn1c(N)c(N(CCOC)C(=O)C2CCN(C(=O)c3ccc(F)cc3)CC2)c(=O)[nH]c1=O	–	–	–	–	–	–
Cc1cc(SCC(=O)Nc2ccccc2)n2ncc(-c3ccccc3)c2n1	–	–	–	–	–	–
CCCCCCCCCCCCCCC[C@@H](O)[C@@H](N)CO	121	–	–	·	84	–
COc1ccc(F)cc1-c1cc(NC(C)=O)c2ncc(-c3cc(OC)c(OC)c(OC)c3)n2c1	–	–	–	·	–	–
CCOC(=O)c1cn2nc(Oc3ccccc3)ccc2n1	–	–	–	–	–	–
COc1ccc(NC(=O)c2cccc(NC3=NC4CS(=O)(=O)CC4S3)c2)cc1Cl (centres undefined)	–	–	–	–	–	–
COc1cc(N)c(Cl)cc1C(=O)OCC(=O)NC(=O)NCc1ccco1	–	–	–	–	–	–
COc1ccc(N2C(=O)c3ccccc3NC2c2ccccc2O)cc1 (centres undefined)	–	·	–	–	–	–
O=C(CSc1nc(-c2ccc(F)cc2)nc2ccc(F)cc12)Nc1cccc(C(=O)O)c1	–	–	–	–	–	–
CCn1cc(CNC(=O)/C=C/c2cnn(C)c2)c(C)n1	45	–	–	–	–	–
CCCCn1c(N)c(N(CC)C(=O)C2=NN(c3ccccc3)C(=O)CC2)c(=O)[nH]c1=O	–	–	–	–	–	–
N#Cc1c(-c2ccccc2)cc(-c2ccccc2)[nH]c1=O	–	–	–	–	–	–
SMILES	HNF4A DNA FP	Neddyl block	TbMetRS inhib	PREPL inhibitor	CSN deneddyl inh	Rpn11 inh
C[C@@H]1CN([C@H](C)CO)C(=O)CCCn2cc(nn2)CO[C@H]1CN(C)C(=O)C1CCCCC1	–	–	–	·	–	–
COc1cc(N2CCCC2)c(OC)cc1/C=C(/C#N)c1cccc(F)c1	–	–	–	–	54	·
c1ccc2c(c1)[nH]c1c(NCC3CCCO3)ncnc12 (centres undefined)	–	–	54	–	–	–
CC(=O)c1sc(N/N=C\c2ccc(Br)cc2)nc1C	38	–	–	–	–	·
C#CCOCCOCCOCCNc1nc(N2CCN(C(=O)Cn3cc(CC(C)O)nn3)CC2)nc(N2CCN(C(=O)[C@H](CCCCN)n3cc(CC(C)O)nn3)CC2)n1 (some centres undefined)	–	–	–	·	–	–
CCN1C(=O)c2cccc3c(NC(=O)c4ccc5c(c4)OCCO5)ccc1c23	60	–	–	–	–	·
Cc1ccc(NC(=O)/C(=C\c2ccc([N+](=O)[O-])cc2)NC(=O)c2ccccc2)cc1	–	–	–	–	–	–
C[C@H](NC(=O)c1ccccc1Cl)C(=O)OCc1cn2cc(Cl)ccc2n1	–	–	–	–	–	–

Source: PubChem BioAssay (several laboratories)
